Experimental data: the EternaBench riboswitch data

System: MS2 coat protein
Test: apparent Kd, MS2 coat protein; higher = weaker binding; RNA-MaP array; FMN 200 µM where present
In short: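 The apparent Kd is reported as the median of filtered per-cluster binding-curve fits. To get these curves, designs transcribed by stalled E. coli RNA polymerase on Illumina sequencing-chip clusters were titrated with SNAP-549-labelled MS2 coat protein from 0.7 or 1.5 nM, doubling to 3 µM. Titrations were run without and then with constant ligand in 100 mM Tris-HCl pH 7.5, 80 mM KCl, 4 mM MgCl2, BSA, DTT, yeast tRNA and Tween-20, and green signal was normalised to red-channel RNA signal and control-cluster median Fmax.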

[1] = designed as: ON switch for flavin mononucleotide, no ligand
[2] = ligand present: flavin mononucleotide, designed as: ON switch for flavin mononucleotide
[3] = designed as: OFF switch for flavin mononucleotide, no ligand
[4] = ligand present: flavin mononucleotide, designed as: OFF switch for flavin mononucleotide

| Sequence | apparent Kd [1] | apparent Kd [2] | apparent Kd [3] | apparent Kd [4] |
| --- | --- | --- | --- | --- |
| GUAGCAUACCAAGGAUAUUUAGGGCUUUGAUAGACAUGAGGAUCACCCAUGUGGCGUUAGUCAAGGGAGAAGGUGGUAUGCUAC | 22.6 nM | 14.5 nM |  |  |
| AAAUAAUUGUCAGGAUAUGGCAUGUAGACGAUGCCAGAAGGGACAUGAGGAUCACCCAUGUUGCUCAACACUGGGAGACGUAAG |  |  | 133 nM | 273 nM |
| GUGACGAAUGUAGGAUAUGCUGAGGAAUACUCAGCAGAAGGACAUGAGGAUCACCCAUGUAAUCCUAAUAAUAAAUAACGUCAC |  |  | 13 nM | 18.3 nM |
| GCACUGGAUGUAGGAUAUCAGGACGAUAAGUCCUGAGAAGGACAUGAGGAUCACCCAUGUAAAACUCAACCAGUGCAUAAUAUA |  |  | 14.5 nM | 18.5 nM |
| UUUUAACAUGAGGAUCACCCAUGUGAGGAUAUCGAAAUUUAUAUUAAUAUUUAUUAUACGAGAAGGCACAUUUU |  |  | 73.6 nM | 97 nM |
| CAUUAAUUCAUUAUAGUAAUUAUACAGGAUAUGUUACAUGAGGAUCACCCAUGUAUUCUUGGUAAACAGAAGGGUAUUUCUAGU |  |  | 7.35 nM | 9.31 nM |
| UGUUAUUAGACAGGAUAUUGAAUGUUAAGUAUUAACAUGAGGAUCACCCAUGUAUUUCAUUCGUACAAGAAGGGUCAUGUUCCU | 166 nM | 202 nM |  |  |
| CCUCCCAAGUAAGGAUAUCGGCCAUAGUUAACUCGAGAAGGUACAUGAGGAUCACCCAUGUCGUCCCUACAGACUCCUCCCUCC |  |  | 9.19 nM | 9.15 nM |
| GGUAAAGGCAGCCUCUACCCUGCACAUGAGGAUCACCCAUGUAAGGAUAUCGCCGCGGUAAUGGUCGAGAAGGUAUAUCGGGUU |  |  | 15.9 nM | 46.5 nM |
| GCAGCGCUUGACAUGAGGAUCACCCAUGUUAGAUUGUUAUGUCAGGAUAUAGUCUAGAAACUAGACUAGAAGGGAUAUGCUGCU | 290 nM | 34.1 nM |  |  |
| ACGCGAUGGGAGAAGGUACUUUAAUUAGGUUACACAUGAGGAUCACCCAUGUAAGGAUAUCCCAUCGUUAAAUAUUAUACAGCA |  |  | 6.16 nM | 5.41 nM |
| UUUUUACGAGGAUAUCGUUUUUUUCACAUGAGGAUCACCCAUGUUGUUUAUGUUUCGUUUCGAGAAGGCGUUUGUU |  |  | 28.2 nM | 22.1 nM |
| UAUGUAUUCGUAGGAUAUCCGUCGCCACCGUGUGGAGAAGGACGAACAUGAGGAUCACCCAUGUAUCAUGGUGUAGACACUUUC |  |  | 126 nM | 183 nM |
| AAAACAUGAGGAUCACCCAUGUAAUGAUCGGUUGAUGAAAGUGAGGAUAUACAAAAUUUUAUGGAGUAGAAGGCACUGGGUUCA | 31.4 nM | 31.9 nM |  |  |
| UCUGUCCUUGUCAGGAUAUCGAUGGUAAGACCAUGCGAGAAGGGACAUGAGGAUCACCCAUGUUCGACCUGGGU |  |  | 176 nM | 222 nM |
| AAGGUACAUGAGGAUCACCCAUGUGGGUCGAACGCAGGAUAUCGCCGUUGGCCCUGGCGGCGAGAAGGGUGCCGAA | 189 nM | 175 nM |  |  |
| UGUCGGAGCAGAGGAUAUACAUGAGGAUCACCCAUGUAAUAAAGUGAAGCCUGGAAACAGGCAAUGUAGAAGGCUGCUCCGACA |  |  | 29.9 nM | 249 nM |
| CGAUAGGACAGAGGAUAUACACAUGAGGAUCACCCAUGUAAUUACAAUUCUUAAGAUUCUAACAUGUAGAAGGCUGUCCUAUCG |  |  | 40.2 nM | 19.3 nM |
| GCUAUUGAUGUAGGAUAUGAUAUAGAAACUAUGUCAGAAGGACAUGAGGAUCACCCAUGUCAAUGGAUGGAGAGAAGAAAUGGC |  |  | 47.8 nM | 59.2 nM |
| CGCUACUACCAGAAGGACAUGAGGAUCACCCAUGUAGGAUAUGGGUUACACGUUCCUGUGUUUUGUUACUACGCUACGUAUGCG | 621 nM | 29 nM |  |  |
